Screening data (PubChem)
ZTA counter: ZTA (EBV) inhibition in EBNA-1 counter-screen; P03206; ZTA-DNA binding, fluorescence polarization; inhibition, % at 11 µM; hit rate 0.15% among 320,000; AID 2234; in the data active means inhibition above about 33%
Target sequence (P03206 whole entry, looked up): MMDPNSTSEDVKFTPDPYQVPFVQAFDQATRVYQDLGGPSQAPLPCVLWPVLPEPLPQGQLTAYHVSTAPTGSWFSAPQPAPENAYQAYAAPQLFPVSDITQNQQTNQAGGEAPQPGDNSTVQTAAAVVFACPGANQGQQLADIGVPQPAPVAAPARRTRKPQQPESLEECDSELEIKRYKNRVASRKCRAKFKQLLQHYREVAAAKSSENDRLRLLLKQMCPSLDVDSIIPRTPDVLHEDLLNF
HCV NS3 hel inh: HCV NS3 helicase inhibition; NS3 helicase DNA unwinding, Cy5 molecular beacon fluorescence; AID 1800; hit rate 0.56% among 290,000; inhibition, % at 10.9 µM;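 active means inhibition above the mean of all tested compounds plus 3 SD, set per campaign, cut at about 35% in these data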;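 further: 0% = DMSO wells and 100% = thioflavine S control wells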
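Test system: hepatitis C virus NS3 helicase domain fragment enzyme. Also added: annealed dual-labelled DNA beacon duplex, ATP-started. Timing: 60 min unwinding reaction at 25 °C after ATP addition. Technique: Cy5 fluorescence. Measure: % inhibition of unwinding.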
EBNA-1 inhibitor: blocks EBNA-1 binding to DNA. EBNA-1 DNA binding, fluorescence polarization. AID 1950. inhibition, % at 14.8 µM. hit rate 0.34% among 300,000; in the data active means inhibition above about 28%
CTSL1 counter: blocks F. hepatica cathepsin L1 in PFM18AAP counter-screen | recombinant F. hepatica cathepsin L1, Z-Leu-Arg-MCA fluorescence | inhibition, % at 5.96 µM | hit rate 0.49% among 300,000;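 active means inhibition above the mean of all tested compounds plus 3 SD, set per screening campaign, cut at about 17% in these data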;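 further: 0% = plate median of test compound wells and 100% = 1 µM Z-Phe-Ala-diazomethylketone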
The depositor's hits bear a star; . = no result given. A selection: hits, their analogues and other compounds. The true share with any hit is near 1.4%.

SMILES	ZTA counter	HCV NS3 hel inh	EBNA-1 inhibitor	CTSL1 counter
CC(C)[C@H](NC(=O)c1ccccc1)C(=O)OCC(=O)c1ccc(S(=O)(=O)N2CCCCC2)cc1	-14	.	6	35*
Cc1cccc(-n2c(=O)[nH]c3c(C(N)=O)nc(C(C)C)nc32)c1	-3	15	-15	17*
Cc1ccc(/C=C/C(=O)NCc2cccs2)o1	-22	14	2	37*
O=C1c2ccccc2-c2c1cccc2C(=O)N1CCN(C(=O)c2ccco2)CC1	6	12	-5	2
CCCNC(=O)C(Sc1ccccc1)c1ccccc1 (centres undefined)	-11	-14	-1	36*
COc1ccc(C(=O)NCCCNC(=O)c2ccccn2)cc1Br	5	-6	6	0
Cc1ccc(NC(=O)CCNC(=O)c2ccc([N+](=O)[O-])cc2)cc1S(=O)(=O)N(C)C	14	-3	-18	1
COC(=O)c1cc(C#N)c(N2CC(C)OC(C)C2)nc1C (centres undefined)	1	9	10	1
COc1cc(C(C)=O)ccc1OCC(O)CN1CCN(c2cc(C)cc(C)c2)CC1 (centres undefined)	-14	-6	0	-1
S=C1NC[C@H](c2ccccc2)N1CCCCC1CCCCC1	2	.	3	3
CCC1CCCCN1CCCNC(=O)C1CC(=O)N(CCc2ccccc2)C1 (centres undefined)	-30	-2	-11	28*
CC(Sc1nnnn1-c1ccc(O)cc1)C(=O)NNC(=O)c1ccc(F)cc1 (centres undefined)	2	.	.	.
COc1ccc(/C=C/C(=O)NC(=S)Nc2ccc(S(=O)(=O)N=C(N)N)cc2)cc1OC	40*	8	58*	4
Cc1cccc(C)c1NC(=O)C1CCCN1S(=O)(=O)c1ccc(-c2ccc(=O)[nH]n2)s1 (centres undefined)	0	0	2	28*
COc1ccccc1C(=O)NC(=S)/C=C1/N(C)c2ccccc2C1(C)C	-17	-13	2	19*
CCCOC(c1ccccc1)(c1ccccc1)C(Oc1nc(C)cc(C)n1)C(=O)O (centres undefined)	0	16	-3	-6
O=C(CCl)N1N=C(c2ccco2)CC1c1cccs1 (centres undefined)	15	5	3	26*
CCN(CC)C(=O)CSc1nnc(SCc2ccc(Cl)cc2)s1	-8	-2	-20	2
COc1ccc(NC(=O)C2(c3ccc(NC(=O)c4ccc(C)cc4)cc3)CCCC2)cc1	-14	3	3	-1
CC1CCN(C(=O)c2ccc(SCc3ccccc3F)c([N+](=O)[O-])c2)CC1	-6	5	38*	4
O=C(CNC(=O)c1ccccc1)OC(C(=O)c1ccccc1)c1ccccc1 (centres undefined)	13	-18	2	18*
Cc1c(C(=O)O)sc2nc(CSc3nnc(-c4ccc(F)cc4)n3C)[nH]c(=O)c12	4	10	1	1
COc1ccc(S(=O)(=O)N/N=C\c2ccc([N+](=O)[O-])o2)c(OC)c1	-8	16	9	0
COc1cc2c(cc1OC)C(c1ccccc1)N(C(=O)CCl)CC2 (centres undefined)	5	6	8	31*
Cc1cccc(C)c1Nc1nnc(SC/C(O)=C(\C#N)c2nc3ccccc3[nH]2)s1	3	13	-3	2
SMILES	ZTA counter	HCV NS3 hel inh	EBNA-1 inhibitor	CTSL1 counter
O=C(O)c1ccc(NC2=C(N3CCOCC3)C(=O)c3ccccc3C2=O)cc1	12	14	1	33*
CC(C)C(NC(=O)c1ccco1)C(=O)NCC(c1ccco1)N(C)C (centres undefined)	4	3	-2	63*
O=C(O)c1sccc1SCc1ccc(Cl)cc1Cl	-6	29	-8	0
CCOc1ccc(NC(=O)NNC(=O)C2CCC(C(C)(C)C)CC2)cc1 (centres undefined)	0	-2	-2	3
Cc1ccn2cc(CCNS(=O)(=O)c3ccc4ccccc4c3)nc2c1	-7	-3	11	30*
COc1ccccc1C(=O)NC(CCSC)C(=O)NCC(c1ccco1)N(C)C (centres undefined)	-7	-5	-9	27*
CCOc1cc(N2CCOCC2)c(OCC)cc1NC(=O)c1cccc(N(C)C)c1	-14	-8	-7	5
O=C(C#Cc1cccc([N+](=O)[O-])c1)c1ccccc1	10	-9	5	22*
NC(=S)N/N=C/c1c(O)c(Br)cc2oc3c(c12)CCCC3	24	-5	26	22*
CCCSc1oc(-c2ccco2)nc1S(=O)(=O)c1ccccc1	11	1	-5	-2
C=CS(=O)(=O)c1ccc(Oc2ccc(S(=O)(=O)C=C)cc2)cc1	12	-8	-10	2
C=CCN(c1ccc(C(=O)N2CCCC2)cc1)S(C)(=O)=O	8	-1	6	1
COc1ccc(CN2CC(C(=O)NCCCN3CCCCCC3)CC2=O)cc1 (centres undefined)	-1	-17	9	0
Cc1cc(=O)[nH]c(-c2ccc(Cl)cc2)n1	-8	5	6	3
O=C(O)c1ccc(N/N=C/c2ccc(OC(=O)c3cccc(Cl)c3)cc2)cc1	4	23	7	18*
COc1cc(C(C)=O)ccc1OCCCOc1cccc2cccnc12	-8	-4	4	0
Cc1c(NC(=O)c2cc(C3CC3)on2)c(=O)n(-c2ccccc2)n1C	1	7	-1	42*
CC(=O)N(Cc1nc2sc(C)c(C)c2c(=O)[nH]1)C1CCCC1	12	1	5	27*
S=C(Nc1ccc2nsnc2c1)N1CCCCCC1	-1	8	-7	108*
CC1CCN(C(=O)c2ccc(CNc3c(N4CCCC4)c(=O)c3=O)cc2)CC1	-20	5	-4	18*
Oc1oc(-c2ccco2)nc1C=Nc1cccc(Cl)c1	-17	-1	8	37*
O=C(CCl)Nc1cc(S(=O)(=O)N2CCCCCC2)ccc1Cl	-6	0	0	80*
CCN(CC)C(=O)CSc1nnc([C@@H](N)Cc2ccccc2)o1	16	.	7	44*
CCCNC(=O)Cn1c(=O)/c(=C\c2ccc(-c3cccc([N+](=O)[O-])c3)o2)s/c1=C\C(=O)C(C)(C)C	-1	20	-3	18*
CCOC(=O)/C=C/C(=O)Nc1ccc(Oc2ccccc2)cc1	6	-5	16	31*
SMILES	ZTA counter	HCV NS3 hel inh	EBNA-1 inhibitor	CTSL1 counter
O=C(O)COCC(=O)N1CCc2c([nH]c3ccccc23)C1C(F)(F)F (centres undefined)	-2	5	3	3
O=C(NC1(O)C(=O)c2ccccc2C1=O)c1ccccc1	-4	-2	-9	64*
COc1ccc(NC(=O)CN(C)C(=O)/C=C/c2cn(-c3ccccc3)nc2-c2ccc(C)cc2)cc1	2	.	-6	20*
O=C(O)CN1C(=O)C2(OCCCO2)c2ccccc21	8	-2	4	-3
CCOC(=O)c1ccc(NC(=S)NCc2ccccc2)cc1	7	1	-4	5
Cc1ccccc1CS(=O)(=O)c1nnc([C@H](CC(C)C)NC(=O)OC(C)(C)C)o1	18	-19	2	82*
Cc1nc(-c2ccc3c(c2)CCC(=O)N3)cs1	-16	1	-8	1
COc1cc2c(cc1OC)C(COc1ccc(F)cc1)N(C(C)=O)CC2 (centres undefined)	-19	-3	-5	-1
